This is one part of a sample in which hits are shown more often than they occur.
IDH1 mut inh: inhibitors of IDH1 R132H reductase, primary screen, biochemical, plate reader, single point | 70,000 compounds, 0.18% hits | Isocitrate dehydrogenase [NADP] cytoplasmic (Homo sapiens), O75874 | diaphorase/resazurin fluorescence, 60 min | AID 624101, 2012 | inhibition, % at 10 µM; in the data active = inhibition above about 34%; inconclusive = no clear call, values can overlap the other calls; inactive = below about 11%
Target sequence (O75874 whole entry R132H): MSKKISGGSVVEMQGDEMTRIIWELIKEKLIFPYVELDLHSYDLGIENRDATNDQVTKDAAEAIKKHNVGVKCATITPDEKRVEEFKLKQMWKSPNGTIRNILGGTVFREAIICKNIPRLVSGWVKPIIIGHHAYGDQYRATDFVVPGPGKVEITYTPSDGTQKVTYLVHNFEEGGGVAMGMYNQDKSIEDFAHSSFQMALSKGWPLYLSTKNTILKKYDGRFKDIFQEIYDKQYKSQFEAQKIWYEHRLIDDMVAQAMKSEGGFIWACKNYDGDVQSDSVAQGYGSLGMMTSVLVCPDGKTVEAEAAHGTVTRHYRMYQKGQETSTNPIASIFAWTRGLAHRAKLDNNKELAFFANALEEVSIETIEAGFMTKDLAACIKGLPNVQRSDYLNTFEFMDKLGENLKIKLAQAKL
T cruzi growth-1: T. cruzi intracellular proliferation inhibitors, primary screen, cell-based, beta-gal Tulahuen parasites, NIH3T3 host, luminescence | inhibition, % at 8.34 µM | T. cruzi beta-gal in NIH3T3, GalScreen luminescence, 90 h | 77,000 compounds, 5.9% hits | AID 624255, 2012;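 active = mean inhibition above about 93%, with at least 55% of replicates each passing it, limit read from the data, passing the limit was not always enough; inconclusive = only one of those two conditions holds; inactive = neither condition holds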
KDM4C inh: inhibitors of GASC-1 (KDM4C) histone demethylase, primary screen, biochemical, single concentration HTS; Lysine-specific demethylase 4C (Homo sapiens), Q9H3R0; GST-KDM4C 2-372, H3K9me3 peptide, LANCE TR-FRET; inhibition, % at 12.5 µM; 96,000 compounds, 0.15% hits; AID 720574, 2013;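 active = mean replicate inhibition above about 25%, with at least 55% of replicates also reaching it, limit read from the data, passing the limit was not always enough; inconclusive = only one of those two conditions met; inactive = neither condition met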
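Material: GST-tagged GASC-1 (JMJD2C) catalytic fragment, aa 2-372 / Quantity: enzyme final amount 10 nM / Medium: HEPES buffer, pH 7.5, plus ascorbate / Doses: one test concentration per compound / Incubation: 30 min reaction, 60 min detection, RT / Measured by: LANCE TR-FRET / Read-out: inhibition from TR-FRET ratio decrease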
T cruzi growth-2: T. cruzi intracellular proliferation inhibitors, confirmation, cell-based, NIH3T3 host, beta-gal parasite, luminescence, cherry-pick; shares compounds with T cruzi growth-1; T. cruzi beta-gal in NIH3T3, GalScreen luminescence, 90 h; inhibition, % at 8.35 µM; 5,600 compounds, 72% hits; AID 651739, 2012;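 active = mean replicate inhibition above about 95% and at least 55% of replicates individually reaching it, limit read from the data; inconclusive = only one of the two criteria is met; inactive = neither criterion is met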
T cruzi growth-3: inhibitors of intracellular T. cruzi replication, confirmation, NIH3T3 host cells, beta-gal parasites, cherry-pick, set 2 | shares compounds with T cruzi growth-1 | T. cruzi beta-gal in NIH3T3, GalScreen luminescence, 90 h | inhibition, % at 2.09 µM | 5,600 compounds, 21% hits;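 active = mean inhibition above about 95%, with at least 55% of replicates also reaching it, limit read from the data; inconclusive = meets just one of the two conditions; inactive = meets neither condition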
3T3 cytotox: cytotoxicity in mouse NIH/3T3 fibroblasts, confirmation, cytotoxicity control for T. cruzi proliferation inhibitor project, cell-based, cherry-pick, single point; shares compounds with T cruzi growth-1; NIH/3T3 viability, CellTiter-Glo ATP luminescence, 90 h; cytotoxicity (signal decrease), % at 8.35 µM; 5,600 compounds, 14% hits; AID 651742, 2012;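 active = mean signal decrease across replicates above about 35% based on untreated-well scatter, with enough replicates individually passing, limit read from the data; inconclusive = no rule stated though some were filed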
3T3 cytotox 2: NIH/3T3 fibroblast cytotoxicity, confirmation, cytotoxicity control, cell-based, cherry-pick, single point, set 2; shares compounds with T cruzi growth-1; NIH/3T3 viability, CellTiter-Glo ATP luminescence, 90 h; inhibition, % at 24.9 µM; 5,600 compounds, 56% hits; AID 651744, 2012;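 active = mean loss of cell viability signal at or above a set limit, and enough replicates individually reaching it; inconclusive = meets only the mean limit or only the replicate share; inactive = meets neither condition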
Of the large screens only hits and unclear results are named; the others gave an inactive call (follow-up assays come after a bar, where shown).

C[C@@H]1CN([C@@H](C)CO)C(=O)c2cc(NS(=O)(=O)c3ccc(F)cc3)ccc2O[C@@H](C)CCCCO[C@@H]1CN(C)S(=O)(=O)c1cccs1	T cruzi growth-1 97 | T cruzi growth-2 108 | T cruzi growth-3 inactive | 3T3 cytotox inactive | 3T3 cytotox 2 inactive
C[C@@H]1CCCCO[C@H](CN(C)CC2CCCCC2)[C@H](C)CN([C@@H](C)CO)C(=O)c2cc(NC(=O)Nc3ccc(F)cc3)ccc2O1	T cruzi growth-1 119.6 (no result: IDH1 mut inh) | T cruzi growth-2 97.1 | T cruzi growth-3 113.5 | 3T3 cytotox 53.8 | 3T3 cytotox 2 103.4
C[C@@H]1CCCCO[C@H](CN(C)S(=O)(=O)c2ccc(F)cc2)[C@@H](C)CN([C@H](C)CO)C(=O)c2cc(NC(=O)Nc3ccc(F)cc3)ccc2O1	none
CCOc1ccc(NC(=O)Cn2cc(C(=O)OC)c3ccccc32)cc1	none (no result: T cruzi growth-1, KDM4C inh)
C[C@@H]1CN([C@@H](C)CO)C(=O)c2cc(NC(=O)Nc3cccc4ccccc34)ccc2O[C@H]1CN(C)Cc1ccc(-c2ccccc2)cc1	none (no result: IDH1 mut inh)
COc1ccc(NC(=O)Nc2cccc3c2O[C@@H](CN(C)Cc2ccc(Cl)c(Cl)c2)[C@@H](C)CN([C@H](C)CO)C3=O)cc1	T cruzi growth-1 inconclusive (no result: IDH1 mut inh, KDM4C inh) | T cruzi growth-2 111 | T cruzi growth-3 inactive | 3T3 cytotox inactive | 3T3 cytotox 2 38
C[C@H]1CCCCO[C@@H](CN(C)C)[C@@H](C)CN([C@@H](C)CO)C(=O)c2cc(NC(=O)Cc3ccccc3)ccc2O1	none
O=C(CSc1ccccc1)Nc1ccc(C(=O)Nc2ccc(Br)cc2C(=O)O)cc1	none (no result: T cruzi growth-1, KDM4C inh)
CNC(=O)CN(c1ccc(Br)cc1)S(=O)(=O)c1ccc(C)cc1	none (no result: T cruzi growth-1, KDM4C inh)
C[C@@H]1CCCCO[C@@H](CN(C)S(=O)(=O)c2ccc(Cl)cc2)[C@@H](C)CN([C@H](C)CO)C(=O)c2cc(NC(=O)Nc3ccc4c(c3)OCO4)ccc2O1	none (no result: IDH1 mut inh)
CO[C@@H](CN(C)S(=O)(=O)c1cccc(Cl)c1)[C@H](C)CN([C@@H](C)CO)S(=O)(=O)c1ccc(Cl)cc1	T cruzi growth-1 102.7 | T cruzi growth-2 inconclusive | T cruzi growth-3 inactive | 3T3 cytotox inconclusive | 3T3 cytotox 2 75.6
Cc1cccc(-c2ccc([C@@H]3[C@H]4CN(C(=O)c5ccc6c(c5)OCO6)CCCCN4[C@H]3CO)cc2)c1	none (no result: IDH1 mut inh)
C[C@H](CO)N1C[C@H](C)[C@H](CN(C)C(=O)c2ccc(F)cc2)Oc2cc(C3=CCCCC3)ccc2S1(=O)=O	T cruzi growth-1 111.5 (no result: IDH1 mut inh) | T cruzi growth-2 101.4 | T cruzi growth-3 inactive | 3T3 cytotox inactive | 3T3 cytotox 2 61.6
CN(C)C(=O)c1ccc(-c2ccc([C@H]3[C@@H](CO)N4CCCCN(C(=O)C5CCCC5)C[C@H]34)cc2)cc1	T cruzi growth-1 102 (no result: IDH1 mut inh, KDM4C inh) | T cruzi growth-2 105 | T cruzi growth-3 101 | 3T3 cytotox inactive | 3T3 cytotox 2 39
Cc1cccc(-c2noc(CN(C(=O)c3ccc([N+](=O)[O-])c(C)c3)C(C)C)n2)c1	none (no result: T cruzi growth-1, KDM4C inh)
Cc1noc(C)c1NC(=O)N1C[C@@H](O)COC[C@H]2O[C@@H](CC(=O)NCC3CC3)CC[C@@H]21	T cruzi growth-1 inconclusive (no result: IDH1 mut inh) | T cruzi growth-2 inactive | T cruzi growth-3 inactive | 3T3 cytotox inactive | 3T3 cytotox 2 inactive
